ChEMBL document CHEMBL4152188, “Design, synthesis and biological evaluation of C(4) substituted monobactams as antibacterial agents against multidrug-resistant Gram-negative bacteria” (Eur J Med Chem, 2018)
In brackets after ≈: the same amount, converted by molar mass. One block for each molecule: values may come before it.

Columns and labels:
Type in all cases: functional
[1] = tested on: Escherichia coli; assay: Antibacterial activity against extended-spectrum beta-lactamase producing Escherichia coli isolate 212648 after 18 hrs by CLSI broth microdilution method; conditions: isolate 212648, 18 h
[2] = tested on: Escherichia coli; assay: Selectivity index, ratio of MIC for against extended-spectrum beta-lactamase producing Escherichia coli isolate 208687 to MIC for extended-spectrum beta-lactamase producing Escherichia coli isolate 208687 in presence of BPL
[3] = tested on: Escherichia coli; assay: Antibacterial activity against Escherichia coli isolate 210737 after 18 hrs by CLSI broth microdilution method; conditions: isolate 210737, 18 h
[4] = tested on: Escherichia coli; assay: Antibacterial activity against extended-spectrum beta-lactamase producing Escherichia coli isolate 208687 after 18 hrs by CLSI broth microdilution method; conditions: isolate 208687, 18 h
[5] = tested on: Escherichia coli; assay: Antibacterial activity against extended-spectrum beta-lactamase producing Escherichia coli isolate 208687 after 18 hrs in presence of BPL by CLSI broth microdilution method; conditions: isolate 208687, 18 h
Summary of the method: (§1)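 CLSI broth microdilution against clinical isolates (ESBL E. coli, KPC-2 MDR K. pneumoniae, IMP-4 MDR P. aeruginosa; five per species). Iron limitation: Mueller-Hinton broth supplemented with 16 mg/liter 2,2'-bipyridyl to complex iron and induce iron uptake systems. Read-out: MIC.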

[6] = tested on: Escherichia coli; assay: Antibacterial activity against Escherichia coli isolate 210737 after 18 hrs in presence of BPL by CLSI broth microdilution method; conditions: isolate 210737, 18 h; summary of the method: as §1
[7] = tested on: Escherichia coli; assay: Selectivity index, ratio of MIC for against Escherichia coli isolate 210737 to MIC for Escherichia coli isolate 210737 in presence of BPL
[8] = tested on: Escherichia coli; assay: Antibacterial activity against extended-spectrum beta-lactamase producing Escherichia coli isolate 212648 after 18 hrs in presence of BPL by CLSI broth microdilution method; conditions: isolate 212648, 18 h; summary of the method: as §1
[9] = tested on: Escherichia coli; assay: Selectivity index, ratio of MIC for against extended-spectrum beta-lactamase producing Escherichia coli isolate 212648 to MIC for extended-spectrum beta-lactamase producing Escherichia coli isolate 212648 in presence of BPL
[10] = tested on: Escherichia coli; assay: Antibacterial activity against extended-spectrum beta-lactamase producing Escherichia coli isolate 209285 after 18 hrs by CLSI broth microdilution method; conditions: isolate 209285, 18 h
[11] = tested on: Escherichia coli; assay: Antibacterial activity against extended-spectrum beta-lactamase producing Escherichia coli isolate 209285 after 18 hrs in presence of BPL by CLSI broth microdilution method; conditions: isolate 209285, 18 h; summary of the method: as §1
[12] = tested on: Escherichia coli; assay: Selectivity index, ratio of MIC for against extended-spectrum beta-lactamase producing Escherichia coli isolate 209285 to MIC for extended-spectrum beta-lactamase producing Escherichia coli isolate 209285 in presence of BPL
[13] = tested on: Escherichia coli; assay: Antibacterial activity against extended-spectrum beta-lactamase producing Escherichia coli isolate 106342 after 18 hrs by CLSI broth microdilution method; conditions: isolate 106342, 18 h
[14] = tested on: Escherichia coli; assay: Antibacterial activity against extended-spectrum beta-lactamase producing Escherichia coli isolate 106342 after 18 hrs in presence of BPL by CLSI broth microdilution method; conditions: isolate 106342, 18 h; summary of the method: as §1
[15] = tested on: Escherichia coli; assay: Selectivity index, ratio of MIC for against extended-spectrum beta-lactamase producing Escherichia coli isolate 106342 to MIC for extended-spectrum beta-lactamase producing Escherichia coli isolate 106342 in presence of BPL
[16] = tested on: Klebsiella pneumoniae; assay: Antibacterial activity against KPC-2 producing Klebsiella pneumoniae isolate 212423 after 18 hrs by CLSI broth microdilution method; conditions: isolate 212423, 18 h
[17] = tested on: Klebsiella pneumoniae; assay: Antibacterial activity against KPC-2 producing Klebsiella pneumoniae isolate 212423 after 18 hrs in presence of BPL by CLSI broth microdilution method; conditions: isolate 212423, 18 h; summary of the method: as §1
[18] = tested on: Klebsiella pneumoniae; assay: Selectivity index, ratio of MIC for against KPC-2 producing Klebsiella pneumoniae isolate 212423 to MIC for against KPC-2 producing Klebsiella pneumoniae isolate 212423 in presence of BPL
[19] = tested on: Klebsiella pneumoniae; assay: Antibacterial activity against KPC-2 producing Klebsiella pneumoniae isolate 209632 after 18 hrs by CLSI broth microdilution method; conditions: isolate 209632, 18 h
[20] = tested on: Klebsiella pneumoniae; assay: Antibacterial activity against KPC-2 producing Klebsiella pneumoniae isolate 209632 after 18 hrs in presence of BPL by CLSI broth microdilution method; conditions: isolate 209632, 18 h; summary of the method: as §1
[21] = tested on: Klebsiella pneumoniae; assay: Selectivity index, ratio of MIC for against KPC-2 producing Klebsiella pneumoniae isolate 209632 to MIC for against KPC-2 producing Klebsiella pneumoniae isolate 209632 in presence of BPL
[22] = tested on: Klebsiella pneumoniae; assay: Antibacterial activity against KPC-2 producing Klebsiella pneumoniae isolate 209735 after 18 hrs by CLSI broth microdilution method; conditions: isolate 209735, 18 h
[23] = tested on: Klebsiella pneumoniae; assay: Antibacterial activity against KPC-2 producing Klebsiella pneumoniae isolate 209735 after 18 hrs in presence of BPL by CLSI broth microdilution method; conditions: isolate 209735, 18 h; summary of the method: as §1
[24] = tested on: Klebsiella pneumoniae; assay: Selectivity index, ratio of MIC for against KPC-2 producing Klebsiella pneumoniae isolate 209735 to MIC for against KPC-2 producing Klebsiella pneumoniae isolate 209735 in presence of BPL
[25] = tested on: Klebsiella pneumoniae; assay: Antibacterial activity against KPC-2 producing Klebsiella pneumoniae isolate 212232 after 18 hrs by CLSI broth microdilution method; conditions: isolate 212232, 18 h
[26] = tested on: Klebsiella pneumoniae; assay: Antibacterial activity against KPC-2 producing Klebsiella pneumoniae isolate 212232 after 18 hrs in presence of BPL by CLSI broth microdilution method; conditions: isolate 212232, 18 h; summary of the method: as §1
[27] = tested on: Klebsiella pneumoniae; assay: Selectivity index, ratio of MIC for against KPC-2 producing Klebsiella pneumoniae isolate 212232 to MIC for against KPC-2 producing Klebsiella pneumoniae isolate 212232 in presence of BPL
[28] = tested on: Klebsiella pneumoniae; assay: Antibacterial activity against KPC-2 producing Klebsiella pneumoniae isolate 212229 after 18 hrs by CLSI broth microdilution method; conditions: isolate 212229, 18 h
[29] = tested on: Klebsiella pneumoniae; assay: Antibacterial activity against KPC-2 producing Klebsiella pneumoniae isolate 212229 after 18 hrs in presence of BPL by CLSI broth microdilution method; conditions: isolate 212229, 18 h; summary of the method: as §1
[30] = tested on: Klebsiella pneumoniae; assay: Selectivity index, ratio of MIC for against KPC-2 producing Klebsiella pneumoniae isolate 212229 to MIC for against KPC-2 producing Klebsiella pneumoniae isolate 212229 in presence of BPL
[31] = tested on: Pseudomonas aeruginosa; assay: Antibacterial activity against IMP-4 producing Pseudomonas aeruginosa isolate 212886 after 18 hrs by CLSI broth microdilution method; conditions: isolate 212886, 18 h
[32] = tested on: Pseudomonas aeruginosa; assay: Antibacterial activity against IMP-4 producing Pseudomonas aeruginosa isolate 212886 after 18 hrs in presence of BPL by CLSI broth microdilution method; conditions: isolate 212886, 18 h; summary of the method: as §1
[33] = tested on: Pseudomonas aeruginosa; assay: Selectivity index, ratio of MIC for against IMP-4 producing Pseudomonas aeruginosa isolate 212886 to MIC for against IMP-4 producing Pseudomonas aeruginosa isolate 212886 in presence of BPL
[34] = tested on: Pseudomonas aeruginosa; assay: Antibacterial activity against IMP-4 producing Pseudomonas aeruginosa isolate 209471 after 18 hrs by CLSI broth microdilution method; conditions: isolate 209471, 18 h
[35] = tested on: Pseudomonas aeruginosa; assay: Antibacterial activity against IMP-4 producing Pseudomonas aeruginosa isolate 209471 after 18 hrs in presence of BPL by CLSI broth microdilution method; conditions: isolate 209471, 18 h; summary of the method: as §1
[36] = tested on: Pseudomonas aeruginosa; assay: Selectivity index, ratio of MIC for against IMP-4 producing Pseudomonas aeruginosa isolate 209471 to MIC for against IMP-4 producing Pseudomonas aeruginosa isolate 209471 in presence of BPL
[37] = tested on: Pseudomonas aeruginosa; assay: Antibacterial activity against IMP-4 producing Pseudomonas aeruginosa isolate 208247 after 18 hrs by CLSI broth microdilution method; conditions: isolate 208247, 18 h
[38] = tested on: Pseudomonas aeruginosa; assay: Antibacterial activity against IMP-4 producing Pseudomonas aeruginosa isolate 208247 after 18 hrs in presence of BPL by CLSI broth microdilution method; conditions: isolate 208247, 18 h; summary of the method: as §1
[39] = tested on: Pseudomonas aeruginosa; assay: Selectivity index, ratio of MIC for against IMP-4 producing Pseudomonas aeruginosa isolate 208247 to MIC for against IMP-4 producing Pseudomonas aeruginosa isolate 208247 in presence of BPL
[40] = tested on: Pseudomonas aeruginosa; assay: Antibacterial activity against IMP-4 producing Pseudomonas aeruginosa isolate 209321 after 18 hrs by CLSI broth microdilution method; conditions: isolate 209321, 18 h
[41] = tested on: Pseudomonas aeruginosa; assay: Antibacterial activity against IMP-4 producing Pseudomonas aeruginosa isolate 209321 after 18 hrs in presence of BPL by CLSI broth microdilution method; conditions: isolate 209321, 18 h; summary of the method: as §1
[42] = tested on: Pseudomonas aeruginosa; assay: Selectivity index, ratio of MIC for against IMP-4 producing Pseudomonas aeruginosa isolate 209321 to MIC for against IMP-4 producing Pseudomonas aeruginosa isolate 209321 in presence of BPL
[43] = tested on: Pseudomonas aeruginosa; assay: Antibacterial activity against IMP-4 producing Pseudomonas aeruginosa isolate 207272 after 18 hrs by CLSI broth microdilution method; conditions: isolate 207272, 18 h
[44] = tested on: Pseudomonas aeruginosa; assay: Antibacterial activity against IMP-4 producing Pseudomonas aeruginosa isolate 207272 after 18 hrs in presence of BPL by CLSI broth microdilution method; conditions: isolate 207272, 18 h; summary of the method: as §1
[45] = tested on: Pseudomonas aeruginosa; assay: Selectivity index, ratio of MIC for against IMP-4 producing Pseudomonas aeruginosa isolate 207272 to MIC for against IMP-4 producing Pseudomonas aeruginosa isolate 207272 in presence of BPL

MIC [1]: 0.5 µg/mL (≈ 0.776 µM)
MIC [3]: 0.5 µg/mL (≈ 0.776 µM)
MIC [4]: 0.125 µg/mL (≈ 0.194 µM)
MIC [5]: 0.06 µg/mL
MIC [6]: 0.25 µg/mL
MIC [8]: 0.25 µg/mL
MIC [10]: 1 µg/mL (≈ 1.55 µM)
MIC [11]: 0.25 µg/mL
MIC [13]: 1 µg/mL (≈ 1.55 µM)
MIC [14]: 0.5 µg/mL
MIC [16]: 2 µg/mL (≈ 3.1 µM)
MIC [17]: 1 µg/mL
MIC [19]: 1 µg/mL (≈ 1.55 µM)
MIC [20]: 1 µg/mL
MIC [22]: 2 µg/mL (≈ 3.1 µM)
MIC [23]: 0.5 µg/mL
MIC [25]: 2 µg/mL (≈ 3.1 µM)
MIC [26]: 0.25 µg/mL
MIC [28]: 1 µg/mL (≈ 1.55 µM)
MIC [29]: 0.5 µg/mL
MIC [31]: > 64 µg/mL
MIC [32]: 32 µg/mL
MIC [34]: 64 µg/mL (≈ 99.3 µM)
MIC [35]: 64 µg/mL
MIC [37]: 32 µg/mL (≈ 49.6 µM)
MIC [38]: 16 µg/mL
MIC [40]: 64 µg/mL (≈ 99.3 µM)
MIC [41]: 32 µg/mL
MIC [43]: 32 µg/mL (≈ 49.6 µM)
MIC [44]: 16 µg/mL
Structure (SMILES): CC(C)C(O/N=C(\C(=O)N[C@@H]1C(=O)N(S(=O)(=O)O)[C@@H]1CSc1nnnn1C)c1csc(N)n1)c1cc(=O)c(O)cn1O (stereo not given in full)
Selectivity Index [2]: 2
Selectivity Index [7]: 2
Selectivity Index [9]: 2
Selectivity Index [12]: 4
Selectivity Index [15]: 2
Selectivity Index [18]: 2
Selectivity Index [21]: 1
Selectivity Index [24]: 4
Selectivity Index [27]: 8
Selectivity Index [30]: 2
Selectivity Index [33]: >2
Selectivity Index [36]: 1
Selectivity Index [39]: 2
Selectivity Index [42]: 2
Selectivity Index [45]: 2

MIC [1]: 4 µg/mL (≈ 7.01 µM)
MIC [3]: 0.5 µg/mL (≈ 0.876 µM)
MIC [4]: 1 µg/mL (≈ 1.75 µM)
MIC [5]: 0.5 µg/mL
MIC [6]: 0.25 µg/mL
MIC [8]: 1 µg/mL
MIC [10]: 1 µg/mL (≈ 1.75 µM)
MIC [11]: 0.5 µg/mL
MIC [13]: 2 µg/mL (≈ 3.51 µM)
MIC [14]: 0.5 µg/mL
MIC [16]: 2 µg/mL (≈ 3.51 µM)
MIC [17]: 1 µg/mL
MIC [19]: 8 µg/mL (≈ 14 µM)
MIC [20]: 1 µg/mL
MIC [22]: 4 µg/mL (≈ 7.01 µM)
MIC [23]: 1 µg/mL
MIC [25]: 4 µg/mL (≈ 7.01 µM)
MIC [26]: 1 µg/mL
MIC [28]: 4 µg/mL (≈ 7.01 µM)
MIC [29]: 1 µg/mL
MIC [31]: 16 µg/mL (≈ 28 µM)
MIC [32]: 16 µg/mL
MIC [34]: 32 µg/mL (≈ 56.1 µM)
MIC [35]: 16 µg/mL
MIC [37]: 16 µg/mL (≈ 28 µM)
MIC [38]: 8 µg/mL
MIC [40]: 16 µg/mL (≈ 28 µM)
MIC [41]: 16 µg/mL
MIC [43]: 16 µg/mL (≈ 28 µM)
MIC [44]: 16 µg/mL
Structure (SMILES): CC(C)C(O/N=C(\C(=O)NC1C(=O)N(S(=O)(=O)O)C12CCCC2)c1csc(N)n1)c1cc(=O)c(O)cn1O (stereo not given)
Selectivity Index [2]: 2
Selectivity Index [7]: 2
Selectivity Index [9]: 4
Selectivity Index [12]: 2
Selectivity Index [15]: 4
Selectivity Index [18]: 2
Selectivity Index [21]: 8
Selectivity Index [24]: 4
Selectivity Index [27]: 4
Selectivity Index [30]: 4
Selectivity Index [33]: 1
Selectivity Index [36]: 2
Selectivity Index [39]: 2
Selectivity Index [42]: 1
Selectivity Index [45]: 1
